We go through 21 compounds from ChEMBL document CHEMBL1817569, “Synthesis, antifungal activity and QSAR study of 2-arylhydroxynitroindoles” (Eur J Med Chem, 2011).

Converted amounts (≈) assume the structure as drawn.

For orientation: EC50 means the concentration at which the effect is half-maximal.

Assay [1] relates to Venturia inaequalis. As to the kind of experiment: Fungicidal activity against Venturia inaequalis assessed as mycelium growth inhibition at 30 ug/mL after 72 hrs. It is filed as functional. The following applies: read-out: GI. The procedure, abridged:
(§1)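 Radial mycelial growth test on potato-saccharose agar mixed with compound at a single concentration. Plates are inoculated with inverted 3-mm fungus-coated discs and incubated at 25 °C. Colony diameter (mm) is read at 72 h against medium without sample. Inhibition I = [(DC − DT)/DC] × 100%. Three replicates.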

The subject of assay [2] is Rhizoctonia solani. In words: Fungicidal activity against Rhizoctonia solani assessed as mycelium growth inhibition at 30 ug/mL after 72 hrs. As to conditions: read-out: GI. It is filed as functional. The procedure, abridged: as §1
The test system of assay [3] is Fusarium oxysporum. In words: Fungicidal activity against Fusarium oxysporum assessed as mycelium growth inhibition at 30 ug/mL after 72 hrs. As to conditions: read-out: GI. It is filed as functional. The procedure, abridged:
as §1

The test system of assay [4] is Fusarium verticillioides. In words: Fungicidal activity against Fusarium moniliforme assessed as mycelium growth inhibition at 30 ug/mL after 72 hrs. It is filed as functional. As to conditions: read-out: GI. The method, boiled down:
as §1

Assay [5] relates to Bipolaris sorokiniana. As to the kind of experiment: Fungicidal activity against Bipolaris sorokiniana assessed as mycelium growth inhibition at 30 ug/mL after 72 hrs. It is filed as functional. The following applies: read-out: GI. The method, boiled down: as §1
In assay [6] the test system is Sclerotinia sclerotiorum. As to the kind of experiment: Fungicidal activity against Sclerotinia sclerotiorum assessed as mycelium growth inhibition at 30 ug/mL after 72 hrs. It is filed as functional. As to conditions: read-out: GI. The procedure, abridged:
as §1

The test system of assay [7] is Venturia inaequalis. In words: Fungicidal activity against Venturia inaequalis assessed as mycelium growth inhibition after 72 hrs. It is filed as functional, organism-based. The method, boiled down:
(§2)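 EC50 from radial mycelial growth on potato-saccharose agar over a 1–100 concentration range. Inverted 3-mm fungus-coated discs are placed on the agar and incubated at 25 °C. Colony diameter (mm) is measured at 72 h, with plain medium as blank. Percent inhibition = (DC − DT)/DC × 100. Triplicate tests.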

Assay [8] concerns Rhizoctonia solani. In words: Fungicidal activity against Rhizoctonia solani assessed as mycelium growth inhibition after 72 hrs. It is filed as functional, organism-based. The procedure, abridged: as §2
In assay [9] the test system is Fusarium oxysporum. In words: Fungicidal activity against Fusarium oxysporum assessed as mycelium growth inhibition after 72 hrs. It is filed as functional, organism-based. The method, boiled down: as §2
In assay [10] the test system is Fusarium verticillioides. In words: Fungicidal activity against Fusarium moniliforme assessed as mycelium growth inhibition after 72 hrs. It is filed as functional, organism-based. The procedure, abridged: as §2
Assay [11] deals with Bipolaris sorokiniana. In words: Fungicidal activity against Bipolaris sorokiniana assessed as mycelium growth inhibition after 72 hrs. It is filed as functional, organism-based. The procedure, abridged:
as §2

In assay [12] the test system is Sclerotinia sclerotiorum. In words: Fungicidal activity against Sclerotinia sclerotiorum assessed as mycelium growth inhibition after 72 hrs. It is filed as functional, organism-based. The procedure, abridged: as §2

Turning to `Cc1c(-c2ccccc2)[nH]c2cc([N+](=O)[O-])cc(O)c12`, the inhibition of growth at 30 µg/mL in the assay with Venturia inaequalis [1] is 93%; with Rhizoctonia solani [2] it was 100%; in the assay on Fusarium oxysporum [3], 87%; in the assay on Fusarium verticillioides [4] it was 100%; in the assay on Bipolaris sorokiniana [5] it was 89%; in the assay on Sclerotinia sclerotiorum [6], 100%. In addition, the half-maximal effective concentration (EC50) in the assay with Venturia inaequalis [7] turned out to be 15.4 µg/mL (≈ 57.4 µM); in the assay with Rhizoctonia solani [8], 5.86 µg/mL (≈ 21.8 µM); with Fusarium oxysporum [9], 18 µg/mL (≈ 67.1 µM); with Fusarium verticillioides [10] it was 3.48 µg/mL (≈ 13 µM); in the assay with Bipolaris sorokiniana [11], 13 µg/mL (≈ 48.5 µM); in the assay with Sclerotinia sclerotiorum [12], 8.65 µg/mL (≈ 32.2 µM).

For the compound `O=[N+]([O-])c1cc(O)c2cc(-c3ccccc3)[nH]c2c1`, the inhibition of growth at 30 µg/mL came out at 89% in the assay on Venturia inaequalis [1]; 100% with Rhizoctonia solani [2]; 88% with Fusarium oxysporum [3]; 100% with Fusarium verticillioides [4]; 100% in the assay with Bipolaris sorokiniana [5]; 100% in the assay on Sclerotinia sclerotiorum [6]. The EC50 was found to be 16.9 µg/mL (≈ 66.5 µM) in the assay on Venturia inaequalis [7]; 11.2 µg/mL (≈ 44.1 µM) with Rhizoctonia solani [8]; 21.5 µg/mL (≈ 84.6 µM) in the assay with Fusarium oxysporum [9]; 6.84 µg/mL (≈ 26.9 µM) with Fusarium verticillioides [10]; 26.6 µg/mL (≈ 105 µM) with Bipolaris sorokiniana [11]; 17.2 µg/mL (≈ 67.7 µM) with Sclerotinia sclerotiorum [12].

On to `O=[N+]([O-])c1cc(O)c2cc(-c3ccccc3Cl)[nH]c2c1`, for which the inhibition of growth at 30 µg/mL with Venturia inaequalis [1] stood at 44%; in the assay with Rhizoctonia solani [2] it was 100%; in the assay with Fusarium oxysporum [3], 88%; with Fusarium verticillioides [4], 100%; in the assay with Bipolaris sorokiniana [5], 100%; in the assay on Sclerotinia sclerotiorum [6], 100%.

With `O=[N+]([O-])c1cc(O)c2cc(-c3ccc(Cl)cc3Cl)[nH]c2c1`, the inhibition of growth at 30 µg/mL was 26% with Venturia inaequalis [1]; 36% in the assay with Rhizoctonia solani [2]; 25% with Fusarium oxysporum [3]; 54% in the assay with Fusarium verticillioides [4]; 22% with Bipolaris sorokiniana [5]; 29% in the assay with Sclerotinia sclerotiorum [6].

Turning to `O=[N+]([O-])c1cc(O)c2cc(-c3ccc(O)cc3)[nH]c2c1`, the inhibition of growth at 30 µg/mL with Venturia inaequalis [1] stood at 20%; in the assay on Rhizoctonia solani [2], 38%; in the assay with Fusarium oxysporum [3] it was 27%; in the assay on Fusarium verticillioides [4], 39%; with Bipolaris sorokiniana [5], 18%; in the assay with Sclerotinia sclerotiorum [6], 19%.

`O=[N+]([O-])c1cc(O)c2c(CCn3cncn3)c(-c3ccc(F)cc3)[nH]c2c1`: the inhibition of growth at 30 µg/mL in the assay with Venturia inaequalis [1] was 2%; with Rhizoctonia solani [2], 31%; with Fusarium oxysporum [3], 28%; in the assay with Fusarium verticillioides [4], 30%; in the assay with Bipolaris sorokiniana [5] it was 52%; with Sclerotinia sclerotiorum [6] it was 17%.

Regarding `O=[N+]([O-])c1cc(O)c2cc(-c3ccc(Br)cc3)[nH]c2c1`, the inhibition of growth at 30 µg/mL in the assay with Venturia inaequalis [1] came out at 15%; with Rhizoctonia solani [2], 11%; in the assay on Fusarium oxysporum [3] it was 12%; in the assay on Fusarium verticillioides [4], 21%; with Bipolaris sorokiniana [5] it was 5%; in the assay with Sclerotinia sclerotiorum [6] it was 14%.

Take `O=[N+]([O-])c1cc(O)c2cc(-c3ccc(C(F)(F)F)cc3)[nH]c2c1`: the inhibition of growth at 30 µg/mL in the assay on Venturia inaequalis [1] worked out at 53%; in the assay on Rhizoctonia solani [2], 82%; with Fusarium oxysporum [3], 71%; in the assay on Fusarium verticillioides [4] it was 84%; in the assay with Bipolaris sorokiniana [5] it was 74%; with Sclerotinia sclerotiorum [6], 70%.

Take `O=[N+]([O-])c1cc(O)c2cc(-c3ccc(F)cc3)[nH]c2c1`: the inhibition of growth at 30 µg/mL in the assay on Venturia inaequalis [1] stood at 60%; in the assay with Rhizoctonia solani [2] it was 96%; in the assay on Fusarium oxysporum [3], 58%; in the assay on Fusarium verticillioides [4], 73%; in the assay on Bipolaris sorokiniana [5], 35%; in the assay on Sclerotinia sclerotiorum [6] it was 48%.

Consider `COc1ccccc1-c1cc2c(O)cc([N+](=O)[O-])cc2[nH]1`, for which the inhibition of growth at 30 µg/mL in the assay with Venturia inaequalis [1] came out at 26%; with Rhizoctonia solani [2], 8%; in the assay on Fusarium oxysporum [3] it was 15%; in the assay on Fusarium verticillioides [4], 36%; with Bipolaris sorokiniana [5], 20%; in the assay with Sclerotinia sclerotiorum [6], 20%.

Take `Nc1cc([N+](=O)[O-])c2cc(-c3ccccc3)oc2c1`: the inhibition of growth at 30 µg/mL stood at 16% in the assay on Venturia inaequalis [1]; 3% in the assay with Rhizoctonia solani [2]; 9% in the assay on Fusarium oxysporum [3]; 5% with Fusarium verticillioides [4]; 3% in the assay on Bipolaris sorokiniana [5]; 7% in the assay with Sclerotinia sclerotiorum [6].

Consider `COc1cc([N+](=O)[O-])cc2[nH]c(-c3ccccc3)c(C)c12`, for which the inhibition of growth at 30 µg/mL in the assay with Venturia inaequalis [1] was found to be 2%; with Rhizoctonia solani [2] it was 13%; in the assay with Fusarium oxysporum [3] it was 11%; with Fusarium verticillioides [4] it was 7%; in the assay on Bipolaris sorokiniana [5], 7%; in the assay with Sclerotinia sclerotiorum [6], 5%.

Regarding `COc1cc([N+](=O)[O-])cc2c1c(C)c(-c1ccccc1)n2C`, the inhibition of growth at 30 µg/mL in the assay on Venturia inaequalis [1] was found to be 12%; with Rhizoctonia solani [2], 4%; in the assay with Fusarium oxysporum [3] it was 8%; with Fusarium verticillioides [4], 8%; with Bipolaris sorokiniana [5], 12%; in the assay on Sclerotinia sclerotiorum [6], 0%.

Regarding `COc1cc([N+](=O)[O-])cc2c1cc(-c1ccccc1)n2C`, the inhibition of growth at 30 µg/mL came to 21% with Venturia inaequalis [1]; 7% in the assay on Rhizoctonia solani [2]; 7% in the assay with Fusarium oxysporum [3]; 23% with Fusarium verticillioides [4]; 7% in the assay with Bipolaris sorokiniana [5]; 8% in the assay with Sclerotinia sclerotiorum [6].

For the compound `Cn1c(-c2ccccc2)cc2c(O)cc([N+](=O)[O-])cc21`, the inhibition of growth at 30 µg/mL was 46% in the assay on Venturia inaequalis [1]; 77% in the assay on Rhizoctonia solani [2]; 56% in the assay on Fusarium oxysporum [3]; 51% in the assay on Fusarium verticillioides [4]; 77% with Bipolaris sorokiniana [5]; 23% with Sclerotinia sclerotiorum [6].

Take `O=[N+]([O-])c1cc(O)c2cc(-c3ccccc3)n(Cc3ccc(Cl)cc3)c2c1`: the inhibition of growth at 30 µg/mL in the assay on Venturia inaequalis [1] was 12%; in the assay on Rhizoctonia solani [2] it was 34%; with Fusarium oxysporum [3] it was 27%; in the assay on Fusarium verticillioides [4], 18%; in the assay on Bipolaris sorokiniana [5] it was 11%; with Sclerotinia sclerotiorum [6], 2%.

As for `Cc1c(-c2ccccc2)[nH]c2c([N+](=O)[O-])cc(O)cc12`, the inhibition of growth at 30 µg/mL with Venturia inaequalis [1] was determined as 41%; in the assay on Rhizoctonia solani [2], 91%; in the assay with Fusarium oxysporum [3], 34%; in the assay with Fusarium verticillioides [4], 54%; in the assay on Bipolaris sorokiniana [5], 83%; in the assay with Sclerotinia sclerotiorum [6], 51%.

For `Cc1c(-c2ccccc2)[nH]c2c(O)cc([N+](=O)[O-])cc12`, the inhibition of growth at 30 µg/mL was 48% in the assay with Venturia inaequalis [1]; 89% in the assay with Rhizoctonia solani [2]; 63% in the assay with Fusarium oxysporum [3]; 71% in the assay with Fusarium verticillioides [4]; 95% in the assay with Bipolaris sorokiniana [5]; 94% in the assay on Sclerotinia sclerotiorum [6].

On to `Cc1c(-c2ccccc2)[nH]c2c([N+](=O)[O-])ccc(O)c12`, for which the inhibition of growth at 30 µg/mL in the assay with Venturia inaequalis [1] was found to be 70%; with Rhizoctonia solani [2], 100%; in the assay with Fusarium oxysporum [3], 73%; in the assay with Fusarium verticillioides [4], 84%; with Bipolaris sorokiniana [5], 83%; in the assay with Sclerotinia sclerotiorum [6], 51%.

As to `Cc1c(-c2ccccc2)[nH]c2c(O)ccc([N+](=O)[O-])c12`, the inhibition of growth at 30 µg/mL worked out at 65% in the assay with Venturia inaequalis [1]; 100% in the assay on Rhizoctonia solani [2]; 91% in the assay with Fusarium oxysporum [3]; 88% with Fusarium verticillioides [4]; 87% in the assay with Bipolaris sorokiniana [5]; 54% with Sclerotinia sclerotiorum [6].

In the case of `CC(C)(C)C(=O)C(Oc1ccc(Cl)cc1)n1cncn1` (centres undefined) [TRIADIMEFON], the inhibition of growth at 30 µg/mL in the assay on Venturia inaequalis [1] amounted to 42%; with Rhizoctonia solani [2] it was 66%; in the assay on Fusarium oxysporum [3], 60%; in the assay on Fusarium verticillioides [4], 79%; in the assay on Bipolaris sorokiniana [5], 71%; in the assay on Sclerotinia sclerotiorum [6], 47%. In addition, the EC50 in the assay on Venturia inaequalis [7] is 20 µg/mL (≈ 68.1 µM); in the assay with Rhizoctonia solani [8], 20.6 µg/mL (≈ 70.1 µM); in the assay on Fusarium oxysporum [9], 3.25 µg/mL (≈ 11.1 µM); in the assay with Fusarium verticillioides [10], 2.41 µg/mL (≈ 8.2 µM); in the assay with Bipolaris sorokiniana [11] it was 11 µg/mL (≈ 37.4 µM); in the assay with Sclerotinia sclerotiorum [12], 6.18 µg/mL (≈ 21 µM).
